# An excerpt weighted towards active compounds, which were near 1.9% of everything screened.
# TDP2 inh: TDP2 (human) inhibition, absorbance primary screen | O95551 | recombinant TDP2, T5PNP hydrolysis, p-nitrophenol absorbance 415 nm | inhibition, % at 12.8 µM | 370,000 compounds, 0.34% hits | AID 720702;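 active = inhibition above the mean of all tested compounds plus 3 SD, set per campaign, cut at about 25% in these data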;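 also: 0% = DMSO with enzyme and 100% = buffer with substrate but no TDP2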
# Target sequence (O95551 whole entry, looked up): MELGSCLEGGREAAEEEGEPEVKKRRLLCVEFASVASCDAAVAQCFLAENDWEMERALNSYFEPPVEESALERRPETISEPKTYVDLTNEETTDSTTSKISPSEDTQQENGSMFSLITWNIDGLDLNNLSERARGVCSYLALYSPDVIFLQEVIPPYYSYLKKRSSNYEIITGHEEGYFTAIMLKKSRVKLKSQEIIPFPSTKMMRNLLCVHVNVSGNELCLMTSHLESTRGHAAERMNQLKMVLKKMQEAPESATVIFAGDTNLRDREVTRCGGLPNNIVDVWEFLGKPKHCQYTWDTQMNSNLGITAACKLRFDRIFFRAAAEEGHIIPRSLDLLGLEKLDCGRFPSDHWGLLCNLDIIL
#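 Incubation: 2 h at 37 °C; Test system: recombinant human TDP2; Quantity: enzyme 120 nM; Read-out basis: percent inhibition; Medium: 50 mM Tris-HCl pH 7.5 with Mg2+, KCl, DTT, BSA; Repeats: single replicate; Compound: 12.8 µM single point, 1% DMSO; Signal: epi absorbance; Reagent: 5 mM T5PNP chromogenic substrate; Benchmarks: no-enzyme high, DMSO-plus-enzyme low.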
# Casp6 inh: caspase-6 (human) enzyme inhibition. AID 686996. purified caspase-6, Z-VEID-R110 cleavage fluorescence. 350,000 compounds, 0.53% hits. inhibition, % at 12.5 µM;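 active = mean inhibition across replicates at least about 35%, with every replicate also reaching that limit, limit read from the data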;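 also: 0% = median of neutral control wells and 100% = no fluorescence left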
# Target sequence (P55212 24-179 limits assumed): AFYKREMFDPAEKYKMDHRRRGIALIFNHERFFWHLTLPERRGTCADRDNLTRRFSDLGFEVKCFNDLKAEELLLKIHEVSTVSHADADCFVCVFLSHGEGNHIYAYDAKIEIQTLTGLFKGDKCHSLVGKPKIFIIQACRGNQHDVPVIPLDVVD
# Target sequence (P55212 194-293 limits assumed): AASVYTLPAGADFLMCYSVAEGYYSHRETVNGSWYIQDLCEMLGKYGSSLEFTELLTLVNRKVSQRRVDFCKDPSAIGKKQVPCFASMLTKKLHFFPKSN
# NSD2 HMT inh: blocks human histone methyltransferase NSD2; O96028; NSD2 peptide methylation, AlphaScreen, 120 min; inhibition, % at 12.5 µM; 310,000 compounds, 0.54% hits; AID 743445; in the data active = inhibition above about 50%
# LEDGF integ inh: blocks HIV-1 LEDGF/p75-dependent DNA integration. inhibition, % at 3.7 µM. 370,000 compounds, 0.64% hits. TR-FRET IN-LEDGF/p75 DNA integration, Eu/Cy5;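 active = inhibition above the screen-wide mean plus 3 SD, cut at about 13% in these data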;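 also: signal is the Cy5 over europium emission ratio at 671 and 618 nm; 0% = plate median of compound wells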
# UHRF1 binding: human UHRF1 methylated DNA binding inhibitors; Q96T88; UHRF1 binding to methylated oligo, TR-FRET; inhibition, % at 4.4 µM; 370,000 compounds, 0.75% hits; AID 687016; in the data active = inhibition above about 21%;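 also: UHRF1 SRA domain binding a hemimethylated CpG hairpin DNA probe; 0% = median of test compound wells and 100% = reference inhibitor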
# MBD2 inh: inhibitors of human MBD2 binding to methylated oligonucleotide; TR-FRET; 370,000 compounds, 0.31% hits; inhibition, % at 4.4 µM; in the data active = inhibition above about 13%
# IN multimer up: HIV-1 integrase multimerization activation, counter-screen; 2,000 compounds, 17% hits; shares compounds with LEDGF integ inh; TR-FRET HIV-1 integrase multimerization, biochemical; activation, % at 7.7 µM; in the data active = activation above about 8.9%
# TR-FRET interf: optically interferes with TR-FRET readout in LEDGF counter-screen. AID 1053135. 2,000 tested, under 10 active. TR-FRET optical interference counterscreen, HIV-1 IN multimerization. inhibition, % at 7.7 µM. shares compounds with LEDGF integ inh;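 active = inhibition above the mean over all tested compounds plus 3 SD, which no compound reached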;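 also: 0% = integrase with antibodies and DMSO and 100% = antibodies without integrase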
# LEDGF integ conf: confirmation of HIV-1 LEDGF/p75-dependent integration inhibitors; shares compounds with LEDGF integ inh; TR-FRET LEDGF/p75-dependent HIV-1 integration, biochemical; inhibition, % at 3.7 µM; 2,000 compounds, 36% hits; in the data active = inhibition above about 14%
# Numbers without * were called inactive; · = no result given.
SMILES,TDP2 inh,Casp6 inh,NSD2 HMT inh,LEDGF integ inh,UHRF1 binding,MBD2 inh,IN multimer up,TR-FRET interf,LEDGF integ conf
CC1(C)COC(c2cc([N+](=O)[O-])ccc2Cl)=N1,-3.4,·,-0.1,3.1,6.3,1.8,·,·,·
Cn1c(NC(=O)c2ccccc2)nc(Cc2ccccc2)c1Cc1ccccc1,-6.5,·,·,24.6*,-1.6,-5.1,0.8,-3.9,27.3*
Cn1cc(Cl)c(-c2n[nH]c(=S)n2-c2ccc(F)cc2)n1,6.8,-1.4,-3.9,28.3*,-1.4,-1.1,-0.7,3.6,-6.4
CCN(C[C@H]1N[C@@](Cc2ccccc2)(C(=O)OC)[C@H]2C(=O)N(Cc3ccccc3)C(=O)[C@@H]12)S(=O)(=O)c1ccc(C(F)(F)F)cc1,9.5,-5.7,·,25.3*,2.0,4.5,0.3,-1.5,-14.1
Oc1cc(Br)ccc1C=Nc1ccc(N2CCCCC2)cc1,19.5,-5.0,-1.6,6.2,-1.0,-3.1,·,·,·
Nc1nc(-c2ccco2)c(-c2ccco2)s1,3.5,·,4.1,29.8*,8.4,1.6,8.9*,-44.5,18.9*
Cc1c(/C=N/Nc2ccc(F)cc2)c(O)n(C)c(=O)c1C#N,-3.0,12.2,6.4,-0.9,-6.3,-8.6,·,·,·
CCC(=O)Nc1nc2ccccc2n1Cc1ccc(C)cc1,-4.0,·,-0.7,14.1*,1.2,3.2,-0.6,3.1,12.5
Oc1ccc(N=Nc2cccc(C(F)(F)F)c2)cc1C=Nc1ccc(N2CCOCC2)cc1,22.0,·,3.1,14.1*,-3.9,-2.8,-0.9,2.9,14.1*
COC(=O)c1ccc(C(c2c(C)[nH][nH]c2=O)c2c(C)[nH][nH]c2=O)cc1,-4.8,2.0,0.1,2.6,-5.9,-5.5,·,·,·
COc1ccc(-c2nc3ccccc3c(=O)n2NC(=O)Cc2ccccc2)cc1,8.4,1.3,-3.7,51.8*,-4.0,-3.0,0.8,-3.9,-5.3
C[C@@H]1CN([C@H](C)CO)C(=O)c2cc(NS(=O)(=O)c3cn(C)cn3)ccc2O[C@@H]1CN(C)C(=O)Nc1ccccc1,·,0.5,·,·,·,·,·,·,·
CC(=O)N1[C@@H]2c3ccc(-c4ccncc4)c(=O)n3C[C@@H]2[C@@H](CO)[C@@H]1C(=O)NC1Cc2ccccc2C1,·,-2.1,·,·,·,·,·,·,·
COc1ccc(Cn2c(NC(=O)c3ccccc3)nc(Cc3ccccc3)c2Cc2ccccc2)cc1,-5.3,·,·,14.3*,-2.6,-0.8,-0.4,2.2,13.8*
O=S(=O)(Nc1ccc(C(O)(C(F)(F)F)C(F)(F)F)cc1)c1ccc(S(=O)(=O)c2ccccc2)s1,·,·,2.9,·,·,·,·,·,·
CC(C)C#Cc1ccc([C@@H]2[C@H]3CN(C(=O)Nc4ccccc4)CCCCN3[C@H]2CO)cc1,·,-1.8,·,·,·,·,·,·,·
O=C1C2CC=CCC2C(=O)N1c1ccc(NCCc2cccc(F)c2)c([N+](=O)[O-])c1 (configuration not stated),-0.6,·,-0.8,14.5*,3.3,3.0,0.5,-2.5,-8.0
Cc1cc(C)c2c(N)c(C(=O)C(C)(C)C)sc2n1,3.0,-0.4,-3.2,0.8,9.2,4.5,·,·,·
C[C@H](O)C#Cc1cnc2c(c1)C(=O)N([C@H](C)CO)C[C@H](C)[C@H](CN(C)C(=O)CN1CCOCC1)O2,·,-5.5,·,·,·,·,·,·,·
O=C(CSc1nnc(-c2ccc(Cl)cc2)n1Cc1ccco1)Nc1ccc(S(=O)(=O)Nc2nccs2)cc1,-2.2,·,-1.0,19.1*,1.7,-2.0,5.8,-20.8,5.2
C[C@H](CO)N1C[C@H](C)[C@H](CN(C)C(=O)C2CCCCC2)Oc2ncc(-c3ccncc3)cc2C1=O,·,-1.7,·,·,·,·,·,·,·
Oc1ccc(N=Cc2ccc(OCc3ccccc3)cc2)cc1,22.6,8.1,78.9*,34.3*,7.9,-2.6,21.9*,-77.6,35.2*
CCOc1ccc(NC(=O)Nc2cc(-c3ccccc3)sc2C(=O)OC)cc1,-1.2,-0.6,-0.9,21.3*,-1.7,5.9,1.5,-5.3,-2.4
Cc1ccc(-n2nc(C)c3c2OC(N)=C(C#N)C3c2ccoc2)cc1 (configuration not stated),9.5,·,5.1,1.2,-3.5,-7.4,·,·,·
COC(=O)c1sc(-c2ccccc2)cc1NC(=O)C1CC1,-2.3,-1.2,-5.2,-3.5,-2.9,0.6,·,·,·
SMILES,TDP2 inh,Casp6 inh,NSD2 HMT inh,LEDGF integ inh,UHRF1 binding,MBD2 inh,IN multimer up,TR-FRET interf,LEDGF integ conf
Cc1cccc(N2C(=O)CS/C2=N\NC(=O)c2ccc(Br)cc2)c1C,-0.1,·,0.3,16.2*,2.8,2.7,-2.1,7.5,-1.1
CCN1CCN(c2cc(C)c3cc(NC(=S)N4CCN(c5ccccc5)CC4)ccc3n2)CC1,-12.7,-13.3,-5.3,4.8,-3.6,-7.5,·,·,·
CC1=CC(=O)C(Sc2ccc(C)cc2)=CC1=O,-13.6,16.4,2.2,16.5*,-3.7,-8.4,5.0,-25.1,-2.3
O=C(N/N=C/C=C/c1ccco1)C(O)c1ccccc1 (configuration not stated),-0.8,·,0.9,25.9*,12.7,3.1,7.3,-26.4,25.8*
O=C1CN(Cc2ccc(F)cc2)C[C@H]2[C@@H](c3ccc(-c4ccccc4F)cc3)[C@@H](CO)N12,·,-0.2,·,·,·,·,·,·,·
Cc1cc(O)c(N=Cc2cc3c(cc2[N+](=O)[O-])OCO3)cc1C,0.1,4.7,1.6,18.8*,0.4,-1.8,6.0,-30.3,5.6
CN(C)CC(=O)N[C@@H]1C=C[C@@H](CC(=O)NCCN2CCCCC2)O[C@@H]1CO,-3.7,1.4,·,27.9*,0.0,-2.3,-1.3,6.6,-4.5
COc1ccc(/C=N/Nc2ncnc(Cl)c2N)cc1OC,2.0,1.1,0.3,-1.6,-3.6,-6.2,·,·,·
O=C1OC(c2ccccc2)=N/C1=C\C=C\c1ccco1,7.2,55.7*,1.9,40.8*,32.2*,9.5,-0.7,3.4,3.4
CSC1=NC2C(N1)N(C)C(=O)N2C (configuration not stated),8.4,·,0.4,35.3*,-0.9,1.4,-0.3,1.7,-2.2
Brc1ccc(-c2nn3c(-c4ccco4)nnc3s2)o1,-6.0,·,-0.5,14.8*,22.1*,5.9,9.3*,-47.0,29.8*
Cc1nonc1N1CCN(Cc2cn[nH]c2-c2ccc3c(c2)OCO3)CC1,-9.3,·,-0.4,53.3*,0.8,2.7,-0.4,2.1,-0.4
CNC[C@H]1OCCCC[C@H](C)Oc2ccc(NS(=O)(=O)c3ccc(OC)cc3)cc2C(=O)N([C@@H](C)CO)C[C@@H]1C,·,-1.2,·,·,·,·,·,·,·
C[C@H]1CCCCO[C@@H](CN(C)C(=O)Nc2cccc3ccccc23)[C@@H](C)CN([C@@H](C)CO)C(=O)c2cc(NS(C)(=O)=O)ccc2O1,·,-0.5,·,·,·,·,·,·,·
Cc1noc(C)c1S(=O)(=O)Nc1ccc2c(c1)C(=O)N([C@H](C)CO)C[C@@H](C)[C@@H](CN(C)S(=O)(=O)c1ccc(Cl)cc1)OCCCC[C@H](C)O2,·,-4.6,·,·,·,·,·,·,·
CC1(C(=O)Nc2ccc3c(c2)OCO3)CCN1C(=O)C1CCCCC1 (configuration not stated),-5.4,4.5,-5.3,9.4,3.7,1.4,·,·,·

# Assay outcomes (PubChem BioAssay)
